Several values for one entry are separate records, joined by “and”; a condition that tells them apart may be missing. Equal entries are not always repeated.
Key:
[1] = test system: BALB/c Mice with Subcutaneous Flank DBT Tumors; test: Whole body biodistribution in mice with subcutaneous DBT gliomas; type: in vivo, mouse; settings: for biodistribution, tumor uptake: subcutaneous DBT tumor
In short: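 Male BALB/c mice carried subcutaneous flank DBT tumors (5 × 10⁵ cells) and were used at day 14. Under 1% isoflurane–oxygen, each received ~56 μCi (2.07 MBq) of ⁷⁶Br-labelled or 45 μCi (1.67 MBq) of ¹²³I-labelled test compound by tail vein in 0.9% saline. Mice were killed at 5 min, 30 min, 1, 3 and 24 h (n = 4 per time). Tissues were weighed and γ-counted with decay correction, giving % ID/g.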

[2] = test system: mice with intracranial DBT gliomas; test: Small animal PET/CT imaging in mice with intracranial DBT gliomas; type: in vivo, mouse; settings: PET; for SUV tumor uptake: intracranial DBT tumor
In short: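 Four male BALB/c mice carried intracranial DBT gliomas (1 × 10⁴ cells, right mid-cerebrum) and were imaged 14 days after implantation. Under 1% isoflurane–oxygen, each received ~55 μCi (~2.04 MBq) of ⁷⁶Br-labelled test compound by tail vein in 0.9% saline. Imaging was dynamic PET/CT for 0–60 min, then 15-min static scans at 3 and 24 h. Read-out was SUV. Tumors were confirmed afterwards by H&E on fixed brains.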

[3] = test system: DBT glioma cells; test: Competitive amino acid cell uptake assays; type: cell-based, mouse; settings: 60 s, 37 °C
In short: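 Mouse DBT glioma cells were seeded at 1 × 10⁵ cells/well and grown 48 h in 10% FBS DMEM under 5% CO₂. Cells were washed twice in 37 °C buffer, then exposed for 60 s at 37 °C, pH 7.40, to the radiotracer. Buffers were Na phosphate-buffered saline or choline-substituted Na-free buffer. Controls had 10 mM sucrose; BCH was 10 mM. Cells were washed with ice-cold buffer, lysed in 0.2% SDS/0.2 M NaOH, γ-counted, and normalized to added activity and BCA protein. Values are % of control, triplicate × two plates.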

[4] = 50–60 min (summed) after injection

- biodistribution, blood ([1]; 5 min after i.v. injection): 5.75 ± 0.44 % ID/g
- biodistribution, blood ([1]; 30 min after i.v. injection): 1.66 ± 0.16 % ID/g
- biodistribution, blood ([1]; 1 h after i.v. injection): 1.22 ± 0.19 % ID/g
- biodistribution, blood ([1]; 3 h after i.v. injection): 0.87 ± 0.44 % ID/g
- biodistribution, blood ([1]; 24 h after i.v. injection): 0.37 ± 0.04 % ID/g
- biodistribution, bone ([1]; 5 min after i.v. injection): 2.13 ± 0.43 % ID/g
- biodistribution, bone ([1]; 30 min after i.v. injection): 1.95 ± 0.29 % ID/g
- biodistribution, bone ([1]; 1 h after i.v. injection): 1.18 ± 0.64 % ID/g
- biodistribution, bone ([1]; 3 h after i.v. injection): 0.46 ± 0.20 % ID/g
- biodistribution, bone ([1]; 24 h after i.v. injection): 0.1 ± 0.04 % ID/g
- biodistribution, brain ([1]; 5 min after i.v. injection): 0.54 ± 0.04 % ID/g
- biodistribution, brain ([1]; 30 min after i.v. injection): 0.42 ± 0.02 % ID/g
- biodistribution, brain ([1]; 1 h after i.v. injection): 0.38 ± 0.04 % ID/g
- biodistribution, brain ([1]; 3 h after i.v. injection): 0.31 ± 0.06 % ID/g
- biodistribution, brain ([1]; 24 h after i.v. injection): 0.09 ± 0.01 % ID/g
- biodistribution, fat ([1]; 5 min after i.v. injection): 1.36 ± 0.38 % ID/g
- biodistribution, fat ([1]; 30 min after i.v. injection): 0.85 ± 0.71 % ID/g
- biodistribution, fat ([1]; 1 h after i.v. injection): 0.31 ± 0.20 % ID/g
- biodistribution, fat ([1]; 3 h after i.v. injection): 0.17 ± 0.04 % ID/g
- biodistribution, fat ([1]; 24 h after i.v. injection): 0.04 ± 0.01 % ID/g
- biodistribution, heart ([1]; 5 min after i.v. injection): 2.92 ± 0.29 % ID/g
- biodistribution, heart ([1]; 30 min after i.v. injection): 2.21 ± 0.18 % ID/g
- biodistribution, heart ([1]; 1 h after i.v. injection): 1.67 ± 0.27 % ID/g
- biodistribution, heart ([1]; 3 h after i.v. injection): 0.67 ± 0.15 % ID/g
- biodistribution, heart ([1]; 24 h after i.v. injection): 0.13 ± 0.02 % ID/g
- biodistribution, kidney ([1]; 5 min after i.v. injection): 47.50 ± 4.26 % ID/g
- biodistribution, kidney ([1]; 30 min after i.v. injection): 8.95 ± 0.91 % ID/g
- biodistribution, kidney ([1]; 1 h after i.v. injection): 5.49 ± 0.98 % ID/g
- biodistribution, kidney ([1]; 3 h after i.v. injection): 1.29 ± 0.43 % ID/g
- biodistribution, kidney ([1]; 24 h after i.v. injection): 0.23 ± 0.02 % ID/g
- biodistribution, liver (all) ([1]; 5 min after i.v. injection): 4.57 ± 0.27 % ID/g
- biodistribution, liver (all) ([1]; 30 min after i.v. injection): 1.63 ± 0.33 % ID/g
- biodistribution, liver (all) ([1]; 1 h after i.v. injection): 1.03 ± 0.48 % ID/g
- biodistribution, liver (all) ([1]; 3 h after i.v. injection): 0.34 ± 0.09 % ID/g
- biodistribution, liver (all) ([1]; 24 h after i.v. injection): 0.1 ± 0.02 % ID/g
- biodistribution, lung ([1]; 5 min after i.v. injection): 6.20 ± 0.41 % ID/g
- biodistribution, lung ([1]; 30 min after i.v. injection): 1.73 ± 0.16 % ID/g
- biodistribution, lung ([1]; 1 h after i.v. injection): 1.15 ± 0.22 % ID/g
- biodistribution, lung ([1]; 3 h after i.v. injection): 0.54 ± 0.07 % ID/g
- biodistribution, lung ([1]; 24 h after i.v. injection): 0.27 ± 0.05 % ID/g
- biodistribution, muscle ([1]; 5 min after i.v. injection): 1.54 ± 0.18 % ID/g
- biodistribution, muscle ([1]; 30 min after i.v. injection): 1.75 ± 0.77 % ID/g
- biodistribution, muscle ([1]; 1 h after i.v. injection): 0.98 ± 0.12 % ID/g
- biodistribution, muscle ([1]; 3 h after i.v. injection): 0.4 ± 0.20 % ID/g
- biodistribution, muscle ([1]; 24 h after i.v. injection): 0.08 ± 0.01 % ID/g
- brain uptake, fold higher than with [^123I]8 ([1]; normal brain, through 3 h after injection): 2- to 3 fold
- biodistribution, pancreas ([1]; 30 min after i.v. injection): 24.35 ± 4.06 % ID/g
- biodistribution, pancreas ([1]; 1 h after i.v. injection): 14.31 ± 8.12 % ID/g
- biodistribution, pancreas ([1]; 3 h after i.v. injection): 2.48 ± 1.17 % ID/g
- biodistribution, pancreas ([1]; 24 h after i.v. injection): 0.17 ± 0.02 % ID/g
- biodistribution, spleen ([1]; 5 min after i.v. injection): 8.20 ± 0.71 % ID/g
- biodistribution, spleen ([1]; 30 min after i.v. injection): 4.05 ± 0.55 % ID/g
- biodistribution, spleen ([1]; 1 h after i.v. injection): 2.30 ± 0.82 % ID/g
- biodistribution, spleen ([1]; 3 h after i.v. injection): 0.59 ± 0.21 % ID/g
- biodistribution, spleen ([1]; 24 h after i.v. injection): 0.18 ± 0.03 % ID/g
- biodistribution, tumor uptake ([1]; 5 min after i.v. injection): 2.5 ± 0.64 % ID/g and 2.52 ± 0.64 % ID/g
- biodistribution, tumor uptake ([1]; 30 min after i.v. injection): 3.8 ± 0.95 % ID/g and 3.79 ± 0.95 % ID/g
- biodistribution, tumor uptake ([1]; 1 h after i.v. injection): 3.7 ± 0.4 % ID/g and 3.72 ± 0.43 % ID/g
- biodistribution, tumor uptake ([1]; 3 h after i.v. injection): 1.65 ± 0.40 % ID/g
- biodistribution, tumor uptake ([1]; 24 h after i.v. injection): 0.25 ± 0.03 % ID/g
- maximal tumor uptake ([1]; subcutaneous DBT tumors, around 30 min to an hour postinjection): 3.7–3.8 % ID/g
- biodistribution, thyroid ([1]; thyroid, 5 min after i.v. injection): 3.60 ± 0.69 % ID/g
- thyroid uptake ([1]; thyroid, 5 min after injection): 3.6 ± 0.7 % ID/organ
- biodistribution, thyroid ([1]; thyroid, 30 min after i.v. injection): 1.63 ± 0.12 % ID/g
- biodistribution, thyroid ([1]; thyroid, 1 h after i.v. injection): 1.26 ± 0.18 % ID/g
- biodistribution, thyroid ([1]; thyroid, 3 h after i.v. injection): 0.53 ± 0.08 % ID/g
- biodistribution, thyroid ([1]; thyroid, 24 h after i.v. injection): 0.17 ± 0.06 % ID/g
- tumor/brain SUV ratio [2, 4]: 1.70 ± 0.26
- tumor/brain SUV ratio ([2]; 3 h after injection): 2.67 ± 0.15
- tumor/brain SUV ratio ([2]; 24 h after injection): 3.05 ± 0.30
- SUV tumor uptake [2, 4]: 0.63 ± 0.06
- SUV tumor uptake ([2]; 3 h after injection): 0.70 ± 0.13
Compound: C[C@](N)(/C=C/[76Br])C(=O)O [[^76Br]5, (S)-amino-2-methyl-4-[^76Br]-bromo-3-(E)-butenoic acid]
- biodistribution, pancreas ([1]; 5 min after i.v. injection): 27.0 ± 7.2 % ID/g and 27.04 ± 7.15 % ID/g
- uptake relative to control ([3]; Na BCH condition (BCH 10 mM, system L inhibitor, sodium buffer)): 43 ± 8.5%
- uptake compared to sodium control ([3]; choline + BCH (sodium-free, Cho-BCH)): 25 ± 4.1%
- uptake compared to the sodium control ([3]; choline control (sodium-free, Cho-sucrose)): 46 ± 10%
- uptake relative to the control ([3]; in the presence of MeAIB (10 mM, system A inhibitor), sodium buffer): 56 ± 12%

From publication PMC4764504 (Journal of medicinal chemistry, 2015)
